CHOP inhibitor: blocks CHOP induction under ER stress; inhibition, % at 10 µM; CHO-K1 CHOP-promoter luciferase, tunicamycin-induced, 15-18 h; 220,000 tested, 3.8% active;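 active = compounds that reduced the stress-induced luciferase reporter signal by more than about 70% of percent inhibition, limit read from the data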
CHOP UPR activ: apoptotic UPR (CHOP) activation. activation, % at 10 µM. CHO-CHOP luciferase reporter, luminescence; percent of tunicamycin response over DMSO baseline. 330,000 tested, 0.34% active;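 active = at 10 µM dose, activation of 40% or more, normalized to positive control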
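Test system: CHO-CHOP cells, stable luciferase reporter of PERK-eIF2a-CHOP signalling | Quantity: 500 CHO-CHOP cells per well | Buffer or medium: F12 plus 10% serum | Compound dosing: 10 µM single point, 0.5% DMSO | Schedule: 6 h compound treatment, 37 °C | Signal: Luciferase luminescence | Control set: Tunicamycin high control, DMSO low control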
Jurkat NFkB inh: inhibitors of the PMA/ionomycin-induced NF-kB reporter in Jurkat cells. AID 435003. 330,000 tested, 0.53% active. inhibition, % at 4 µM. PMA/ionomycin-induced NF-kB luciferase reporter, luminescence; in the data active = inhibition above about 50%
697 NFkB inh: inhibitors of the PMA/ionomycin-induced NF-kB reporter in 697 B cells. 697 B-cell NF-kB luciferase reporter, 16 h. inhibition, % at 4 µM. 330,000 tested, 0.33% active; in the data active = inhibition above about 35%
UPR XBP1 act: adaptive UPR (XBP1) activation | CHO-XBP1 luciferase reporter, IRE1-XBP1 UPR activation, luminescence; percent of tunicamycin response, DMSO as zero | activation, % at 20 µM | 330,000 tested, 0.33% active;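 active = versus positive control, 20 µM dose yields 30% or more activation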
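Material – CHO cell line with stable XBP1 luciferase reporter · Buffer or medium – F12 plus 10% FBS · Compound – single point, 20 µM final compound, 1% DMSO · Schedule – 16-18 h cell attachment at 37 °C, then 6 h compound exposure · Signal – Steady-Glo luminescence read · Benchmarks – high control tunicamycin 10 µg/mL final, low control DMSO vehicle only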
Gli-Sufu antag: Gli-Sufu pathway antagonism. Sufu-KO-LIGHT fibroblasts, Gli luciferase reporter luminescence. inhibition, % at 5 µM. 340,000 tested, 0.74% active. AID 588413;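 active = inhibition above about 55%, limit read from the data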
Gli antag conf: Gli-SUFU antagonism confirmation, single concentration. inhibition, % at 5 µM. shares compounds with Gli-Sufu antag. Sufu-KO-LIGHT cells, Gli luciferase reporter, luminescence. AID 602428. 2,500 tested, 40% active;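 active = mean inhibition at 5 µM reaching about 45%, limit read from the data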
SufuKO cytotox: cytotoxicity counter-screen for Gli-SUFU antagonists. cytotoxicity, % at 5 µM. Sufu-KO-LIGHT cells cytotoxicity, ATP luminescence. AID 651994. 2,500 tested, 32% active. shares compounds with Gli-Sufu antag;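 active = mean cytotoxicity at 5 µM above about 25%, limit read from the data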;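 note: cells exposed to compound overnight for roughly 16 to 18 hours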
Wnt3a cs: inhibits Wnt3a reporter, counter-screen for Gli-SUFU antagonists; shares compounds with Gli-Sufu antag; Wnt-LIGHT cells, Wnt3a-driven luciferase reporter, luminescence; inhibition, % at 6.25 µM; 2,500 tested, 20% active;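 active = mean inhibition above about 25%, limit read from the data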
Numbers stand for hits. An excerpt weighted towards active compounds, which were near 3.9% of everything screened.

`O=C(Nc1ncc(Cc2ccccc2Cl)s1)c1ccc([N+](=O)[O-])cc1` gave CHOP inhibitor inactive, CHOP UPR activ inactive, Jurkat NFkB inh inactive, 697 NFkB inh inactive, UPR XBP1 act inactive and Gli-Sufu antag inactive.
`CCOc1ccccc1NC(=O)CCCNC(=O)c1ccc(Cl)cc1` gave CHOP UPR activ inactive, Jurkat NFkB inh inactive, 697 NFkB inh inactive, UPR XBP1 act inactive and Gli-Sufu antag inactive.
`CSc1nc(C)c(Cc2ccccc2)c(=O)[nH]1` gave CHOP inhibitor inactive, CHOP UPR activ inactive, Jurkat NFkB inh inactive, 697 NFkB inh inactive, UPR XBP1 act inactive and Gli-Sufu antag inactive.
O=C(Nc1nc2c(s1)C(=O)CCC2)c1ccccc1 was read as CHOP inhibitor inactive, CHOP UPR activ inactive, Jurkat NFkB inh inactive, 697 NFkB inh inactive, UPR XBP1 act inactive, Gli-Sufu antag 69.7, Gli antag conf inactive, SufuKO cytotox 28.6 and Wnt3a cs inactive.
CCOC(=O)CNC(=O)c1c(C)nn(-c2ccccc2)c1Cl was read as CHOP inhibitor inactive, CHOP UPR activ inactive, Jurkat NFkB inh inactive, 697 NFkB inh inactive, UPR XBP1 act inactive, Gli-Sufu antag 95, Gli antag conf inactive, SufuKO cytotox inactive and Wnt3a cs inactive.
`COc1ccc(CNc2cc(C)nc3ncnn23)c(OC)c1` gave CHOP UPR activ inactive, Jurkat NFkB inh inactive, 697 NFkB inh inactive, UPR XBP1 act inactive, Gli-Sufu antag inactive, Gli antag conf 46, SufuKO cytotox inactive and Wnt3a cs inactive.
For Cc1n[nH]c(=S)n1/N=C/c1ccc(OCc2ccc(Cl)cc2Cl)cc1 the results were CHOP inhibitor inactive, CHOP UPR activ inactive, Jurkat NFkB inh inactive, 697 NFkB inh inactive, UPR XBP1 act inactive and Gli-Sufu antag inactive.
For CCc1nnc(NC(=O)c2cc(-c3ccccn3)nc3ccccc23)s1 the results were CHOP inhibitor inactive, CHOP UPR activ inactive, Jurkat NFkB inh inactive, 697 NFkB inh inactive, UPR XBP1 act inactive and Gli-Sufu antag inactive.
Cc1ccnc(NS(=O)(=O)c2ccc3ccccc3c2)n1 was read as CHOP UPR activ inactive, Jurkat NFkB inh inactive, 697 NFkB inh inactive, UPR XBP1 act inactive and Gli-Sufu antag inactive.
`N#Cc1cccnc1N1CCN(C(=O)c2ccc3c(c2)S(=O)(=O)c2ccccc2C3=O)CC1` gave CHOP UPR activ inactive, Jurkat NFkB inh inactive, 697 NFkB inh inactive, UPR XBP1 act inactive, Gli-Sufu antag inactive, Gli antag conf inactive, SufuKO cytotox inactive and Wnt3a cs inactive.
`CC1(C)CC(=O)C(C2C3=C(CC(C)(C)CC3=O)Oc3ccccc32)C(=O)C1` (stereo not drawn) gave CHOP inhibitor inactive, CHOP UPR activ inactive, Jurkat NFkB inh inactive, 697 NFkB inh inactive, UPR XBP1 act inactive and Gli-Sufu antag inactive.
Screening COc1ccc(CCN(C)C(=O)Cc2ccc(-c3ccccc3)cc2)cc1OC returned CHOP UPR activ inactive, Jurkat NFkB inh inactive, 697 NFkB inh inactive, UPR XBP1 act inactive, Gli-Sufu antag 59.6, Gli antag conf inactive, SufuKO cytotox inactive and Wnt3a cs inactive.
Screening CCOc1ccc(NC(=O)C2CCC(CNc3c(N4CCC(C)CC4)c(=O)c3=O)CC2)cc1 (stereo not drawn) returned CHOP inhibitor inactive, CHOP UPR activ inactive, Jurkat NFkB inh inactive, 697 NFkB inh inactive, UPR XBP1 act inactive and Gli-Sufu antag inactive.
Screening O=C(CN1C(=O)c2ccccc2S1(=O)=O)c1ccc(F)cc1 returned CHOP inhibitor inactive, CHOP UPR activ inactive, Jurkat NFkB inh inactive, 697 NFkB inh inactive, UPR XBP1 act inactive, Gli-Sufu antag 76.0, Gli antag conf 82.9, SufuKO cytotox inactive and Wnt3a cs 90.5.
For CCc1cccc(N(C(=O)c2csnn2)C(C(=O)NC2CCCCC2)c2cccnc2)c1 (stereo not drawn) the results were CHOP UPR activ inactive, Jurkat NFkB inh inactive, 697 NFkB inh inactive, UPR XBP1 act inactive and Gli-Sufu antag inactive.
For CCC1=Nc2cc(C(=O)NCc3ccco3)ccc2Sc2ccccc21 the results were CHOP inhibitor inactive, CHOP UPR activ inactive, Jurkat NFkB inh inactive, 697 NFkB inh inactive, UPR XBP1 act inactive and Gli-Sufu antag inactive.
`Cc1cc(C)cc(-n2ccn(CC(=O)NCCc3ccccc3)c(=O)c2=O)c1` gave CHOP UPR activ inactive, Jurkat NFkB inh inactive, 697 NFkB inh inactive, UPR XBP1 act inactive, Gli-Sufu antag inactive, Gli antag conf inactive, SufuKO cytotox inactive and Wnt3a cs inactive.
NC(=S)N/N=C/c1cccc(O)c1O was read as CHOP inhibitor inactive, CHOP UPR activ inactive, Jurkat NFkB inh inactive, 697 NFkB inh inactive, UPR XBP1 act inactive, Gli-Sufu antag 81.7, Gli antag conf inactive, SufuKO cytotox inactive and Wnt3a cs inactive.
Screening Cc1ccc(-c2nc(N)sc2CC(=O)OCC(=O)NCCC(C)C)cc1 returned CHOP inhibitor inactive, CHOP UPR activ inactive, Jurkat NFkB inh inactive, 697 NFkB inh inactive, UPR XBP1 act inactive, Gli-Sufu antag 58, Gli antag conf inactive, SufuKO cytotox inactive and Wnt3a cs 31.
`Cc1ccc(S(=O)(=O)Cc2ccc(C(=O)OCc3ccccc3)cc2)cc1` gave CHOP inhibitor inactive, CHOP UPR activ inactive, Jurkat NFkB inh inactive, 697 NFkB inh inactive, UPR XBP1 act inactive and Gli-Sufu antag inactive.
CCCn1nc(C(=O)NCC2COc3ccccc3O2)c2ccccc2c1=O (stereo not drawn) was read as CHOP UPR activ inactive, Jurkat NFkB inh inactive, 697 NFkB inh inactive, UPR XBP1 act inactive and Gli-Sufu antag inactive.
Cc1ccc2c(c1)N(C)/C(=C/c1cccc[n+]1CCO)S2 was read as CHOP UPR activ inactive, Jurkat NFkB inh inactive, 697 NFkB inh inactive, UPR XBP1 act inactive and Gli-Sufu antag inactive.
COCCN(Cc1cn(C)nc1-c1ccc(Oc2ccccc2)cc1)C(C)C was read as CHOP UPR activ inactive, Jurkat NFkB inh inactive, 697 NFkB inh inactive, UPR XBP1 act inactive, Gli-Sufu antag 56.7, Gli antag conf inactive, SufuKO cytotox inactive and Wnt3a cs inactive.
`CCCCn1c(O)c(/C=C2\C=NN=C2c2ccccc2)sc1=S` gave CHOP inhibitor inactive, CHOP UPR activ inactive, Jurkat NFkB inh inactive, 697 NFkB inh inactive, UPR XBP1 act inactive and Gli-Sufu antag inactive.

Compound activity from PubChem.
